Assay results as given in ChEMBL document CHEMBL2346522, “Rational design of apoptosis signal-regulating kinase 1 inhibitors: discovering novel structural scaffold” (Eur J Med Chem, 2013).

How the values were obtained:
[1] = target: T1, Mitogen-activated protein kinase kinase kinase 5 (Homo sapiens, UniProt Q99683); test: Inhibition of human ASK1 using MBP as substrate incubated for 10 mins prior to ATP addition measured after 20 mins by liquid scintillation counting analysis
T1 sequence (Q99683 whole entry): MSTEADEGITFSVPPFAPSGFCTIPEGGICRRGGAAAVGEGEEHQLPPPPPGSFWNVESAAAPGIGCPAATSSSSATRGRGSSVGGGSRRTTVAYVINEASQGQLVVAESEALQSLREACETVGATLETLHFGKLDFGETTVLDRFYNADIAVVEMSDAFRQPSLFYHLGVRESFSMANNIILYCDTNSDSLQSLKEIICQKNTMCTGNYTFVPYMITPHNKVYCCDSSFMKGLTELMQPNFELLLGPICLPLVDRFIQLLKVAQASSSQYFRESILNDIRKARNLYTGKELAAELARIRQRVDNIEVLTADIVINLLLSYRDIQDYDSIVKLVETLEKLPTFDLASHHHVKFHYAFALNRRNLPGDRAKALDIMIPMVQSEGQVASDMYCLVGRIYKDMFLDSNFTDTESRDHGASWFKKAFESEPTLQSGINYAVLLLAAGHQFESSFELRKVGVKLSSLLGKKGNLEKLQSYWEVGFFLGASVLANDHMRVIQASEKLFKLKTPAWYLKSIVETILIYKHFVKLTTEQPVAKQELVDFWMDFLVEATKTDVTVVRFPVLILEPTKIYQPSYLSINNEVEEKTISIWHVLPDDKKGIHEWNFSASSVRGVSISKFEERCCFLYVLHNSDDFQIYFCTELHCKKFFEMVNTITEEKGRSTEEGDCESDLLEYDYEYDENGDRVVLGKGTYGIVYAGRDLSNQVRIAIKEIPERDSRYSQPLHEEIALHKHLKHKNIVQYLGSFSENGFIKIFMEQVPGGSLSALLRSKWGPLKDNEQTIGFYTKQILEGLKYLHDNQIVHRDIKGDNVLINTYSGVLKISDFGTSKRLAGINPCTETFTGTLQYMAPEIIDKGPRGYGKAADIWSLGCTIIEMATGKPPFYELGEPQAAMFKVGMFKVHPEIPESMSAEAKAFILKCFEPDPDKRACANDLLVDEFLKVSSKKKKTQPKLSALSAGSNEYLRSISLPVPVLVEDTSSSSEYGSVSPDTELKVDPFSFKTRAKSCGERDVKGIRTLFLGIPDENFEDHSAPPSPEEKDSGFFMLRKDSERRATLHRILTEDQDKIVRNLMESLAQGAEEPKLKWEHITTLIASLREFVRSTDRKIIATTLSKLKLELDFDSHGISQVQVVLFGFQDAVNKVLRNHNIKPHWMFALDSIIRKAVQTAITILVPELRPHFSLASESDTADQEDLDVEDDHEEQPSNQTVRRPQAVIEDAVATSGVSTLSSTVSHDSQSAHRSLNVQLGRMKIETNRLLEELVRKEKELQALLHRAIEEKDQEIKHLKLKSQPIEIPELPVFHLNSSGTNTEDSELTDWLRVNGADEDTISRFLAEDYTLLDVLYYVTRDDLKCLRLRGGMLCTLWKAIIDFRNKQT
Summary of the method: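 Inhibitor added from a DMSO stock is incubated with enzyme on ice for 10 min. The reaction is started with ATP plus MgCl₂ in MOPS pH 7.2, and labeled and unlabeled ATP are combined.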

[2] = target: Casein kinase II (Homo sapiens) (UniProt P67870+P68400+P19784); test: Inhibition of human CK2 using RRRDDDSDDD as substrate assessed as residual activity at 10 uM incubated for 10 mins prior to ATP addition measured after 20 mins by liquid scintillation counting analysis; assay type: protein-complex assay
[3] = target: Mitogen-activated protein kinase 10 (Homo sapiens) (UniProt P53779); test: Inhibition of human JNK3 using JNK3tide as substrate assessed as residual activity at 10 uM incubated for 10 mins prior to ATP addition measured after 20 mins by liquid scintillation counting analysis
Chain of Mitogen-activated protein kinase 10 (Homo sapiens) (P53779 whole entry): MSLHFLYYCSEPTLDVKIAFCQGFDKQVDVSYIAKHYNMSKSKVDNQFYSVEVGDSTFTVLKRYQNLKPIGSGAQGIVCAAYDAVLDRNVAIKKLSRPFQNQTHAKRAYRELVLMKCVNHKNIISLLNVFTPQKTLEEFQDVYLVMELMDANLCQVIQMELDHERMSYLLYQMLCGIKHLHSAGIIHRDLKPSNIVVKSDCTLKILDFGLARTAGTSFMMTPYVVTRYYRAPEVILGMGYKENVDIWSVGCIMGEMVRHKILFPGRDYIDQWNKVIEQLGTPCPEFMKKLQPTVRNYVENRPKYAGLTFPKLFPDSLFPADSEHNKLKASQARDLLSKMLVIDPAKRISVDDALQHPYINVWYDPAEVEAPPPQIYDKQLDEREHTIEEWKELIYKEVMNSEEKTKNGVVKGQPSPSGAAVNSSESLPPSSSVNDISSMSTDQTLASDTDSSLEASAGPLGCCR

[4] = target: Angiopoietin-1 receptor (Homo sapiens) (UniProt Q02763); test: Inhibition of human Tie2 using TK substrate 2 as substrate assessed as residual activity at 10 uM incubated for 10 mins prior to ATP addition measured after 20 mins by liquid scintillation counting analysis
Chain of Angiopoietin-1 receptor (Homo sapiens) (Q02763 whole entry): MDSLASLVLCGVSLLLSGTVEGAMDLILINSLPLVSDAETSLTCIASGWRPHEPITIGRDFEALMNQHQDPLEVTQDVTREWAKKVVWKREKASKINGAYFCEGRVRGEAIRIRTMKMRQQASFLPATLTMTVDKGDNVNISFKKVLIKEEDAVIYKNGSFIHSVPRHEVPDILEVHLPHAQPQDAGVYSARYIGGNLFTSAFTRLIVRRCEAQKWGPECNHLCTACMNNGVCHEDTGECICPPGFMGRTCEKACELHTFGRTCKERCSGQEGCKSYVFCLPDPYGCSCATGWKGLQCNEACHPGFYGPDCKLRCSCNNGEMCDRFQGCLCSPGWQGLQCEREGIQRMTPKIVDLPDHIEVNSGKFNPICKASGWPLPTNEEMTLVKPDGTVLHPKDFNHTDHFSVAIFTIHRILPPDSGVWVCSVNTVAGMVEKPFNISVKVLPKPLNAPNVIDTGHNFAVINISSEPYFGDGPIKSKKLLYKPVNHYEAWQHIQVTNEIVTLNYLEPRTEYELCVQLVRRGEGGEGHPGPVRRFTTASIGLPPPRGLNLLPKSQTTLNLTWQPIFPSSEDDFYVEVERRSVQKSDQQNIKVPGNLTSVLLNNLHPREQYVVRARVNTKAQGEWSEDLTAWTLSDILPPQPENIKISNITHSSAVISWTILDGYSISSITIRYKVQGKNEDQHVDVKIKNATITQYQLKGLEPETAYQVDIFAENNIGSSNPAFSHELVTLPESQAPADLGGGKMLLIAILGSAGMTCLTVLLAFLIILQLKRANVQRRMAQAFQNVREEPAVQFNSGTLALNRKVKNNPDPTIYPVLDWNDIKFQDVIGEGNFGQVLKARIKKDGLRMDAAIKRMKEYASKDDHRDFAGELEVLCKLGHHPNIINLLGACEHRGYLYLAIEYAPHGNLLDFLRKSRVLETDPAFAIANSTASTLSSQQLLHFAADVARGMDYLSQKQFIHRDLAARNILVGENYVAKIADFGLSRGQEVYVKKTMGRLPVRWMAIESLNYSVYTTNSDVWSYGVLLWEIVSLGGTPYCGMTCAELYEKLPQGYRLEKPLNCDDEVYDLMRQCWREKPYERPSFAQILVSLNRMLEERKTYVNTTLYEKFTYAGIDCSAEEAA

[5] = target: Fibroblast growth factor receptor 1 (Homo sapiens) (UniProt P11362); test: Inhibition of human FGFR1 using IGF-IRtide (12 to 527) as substrate assessed as residual activity at 10 uM incubated for 10 mins prior to ATP addition measured after 20 mins by liquid scintillation counting analysis
Chain of Fibroblast growth factor receptor 1 (Homo sapiens) (P11362 22-822 limits assumed): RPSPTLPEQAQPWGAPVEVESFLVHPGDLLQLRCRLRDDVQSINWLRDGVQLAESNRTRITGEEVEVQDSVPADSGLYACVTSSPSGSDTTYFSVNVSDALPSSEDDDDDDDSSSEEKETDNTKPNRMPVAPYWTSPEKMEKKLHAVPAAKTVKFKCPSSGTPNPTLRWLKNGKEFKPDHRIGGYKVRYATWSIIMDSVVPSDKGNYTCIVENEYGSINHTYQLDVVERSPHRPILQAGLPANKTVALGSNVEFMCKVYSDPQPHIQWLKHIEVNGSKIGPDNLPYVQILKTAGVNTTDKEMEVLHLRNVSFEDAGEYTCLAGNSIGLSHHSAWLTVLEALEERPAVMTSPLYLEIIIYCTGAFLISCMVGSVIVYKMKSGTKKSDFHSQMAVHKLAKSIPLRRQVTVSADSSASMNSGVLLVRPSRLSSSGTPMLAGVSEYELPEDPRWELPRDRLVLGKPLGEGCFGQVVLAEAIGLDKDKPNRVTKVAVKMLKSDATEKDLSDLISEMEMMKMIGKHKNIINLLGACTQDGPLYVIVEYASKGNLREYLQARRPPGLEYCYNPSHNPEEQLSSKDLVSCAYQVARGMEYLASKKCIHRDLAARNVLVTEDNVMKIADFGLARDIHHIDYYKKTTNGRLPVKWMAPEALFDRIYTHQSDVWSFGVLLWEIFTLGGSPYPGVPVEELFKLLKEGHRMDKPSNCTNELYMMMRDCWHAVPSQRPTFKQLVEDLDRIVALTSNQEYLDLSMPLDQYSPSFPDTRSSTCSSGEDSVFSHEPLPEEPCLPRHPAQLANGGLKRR

[6] = target: Hepatocyte growth factor receptor (Homo sapiens) (UniProt P08581); test: Inhibition of human HGFR using KKKSPGEYVNIEFG as substrate assessed as residual activity at 10 uM incubated for 10 mins prior to ATP addition measured after 20 mins by liquid scintillation counting analysis
Chain of Hepatocyte growth factor receptor (Homo sapiens) (P08581 whole entry): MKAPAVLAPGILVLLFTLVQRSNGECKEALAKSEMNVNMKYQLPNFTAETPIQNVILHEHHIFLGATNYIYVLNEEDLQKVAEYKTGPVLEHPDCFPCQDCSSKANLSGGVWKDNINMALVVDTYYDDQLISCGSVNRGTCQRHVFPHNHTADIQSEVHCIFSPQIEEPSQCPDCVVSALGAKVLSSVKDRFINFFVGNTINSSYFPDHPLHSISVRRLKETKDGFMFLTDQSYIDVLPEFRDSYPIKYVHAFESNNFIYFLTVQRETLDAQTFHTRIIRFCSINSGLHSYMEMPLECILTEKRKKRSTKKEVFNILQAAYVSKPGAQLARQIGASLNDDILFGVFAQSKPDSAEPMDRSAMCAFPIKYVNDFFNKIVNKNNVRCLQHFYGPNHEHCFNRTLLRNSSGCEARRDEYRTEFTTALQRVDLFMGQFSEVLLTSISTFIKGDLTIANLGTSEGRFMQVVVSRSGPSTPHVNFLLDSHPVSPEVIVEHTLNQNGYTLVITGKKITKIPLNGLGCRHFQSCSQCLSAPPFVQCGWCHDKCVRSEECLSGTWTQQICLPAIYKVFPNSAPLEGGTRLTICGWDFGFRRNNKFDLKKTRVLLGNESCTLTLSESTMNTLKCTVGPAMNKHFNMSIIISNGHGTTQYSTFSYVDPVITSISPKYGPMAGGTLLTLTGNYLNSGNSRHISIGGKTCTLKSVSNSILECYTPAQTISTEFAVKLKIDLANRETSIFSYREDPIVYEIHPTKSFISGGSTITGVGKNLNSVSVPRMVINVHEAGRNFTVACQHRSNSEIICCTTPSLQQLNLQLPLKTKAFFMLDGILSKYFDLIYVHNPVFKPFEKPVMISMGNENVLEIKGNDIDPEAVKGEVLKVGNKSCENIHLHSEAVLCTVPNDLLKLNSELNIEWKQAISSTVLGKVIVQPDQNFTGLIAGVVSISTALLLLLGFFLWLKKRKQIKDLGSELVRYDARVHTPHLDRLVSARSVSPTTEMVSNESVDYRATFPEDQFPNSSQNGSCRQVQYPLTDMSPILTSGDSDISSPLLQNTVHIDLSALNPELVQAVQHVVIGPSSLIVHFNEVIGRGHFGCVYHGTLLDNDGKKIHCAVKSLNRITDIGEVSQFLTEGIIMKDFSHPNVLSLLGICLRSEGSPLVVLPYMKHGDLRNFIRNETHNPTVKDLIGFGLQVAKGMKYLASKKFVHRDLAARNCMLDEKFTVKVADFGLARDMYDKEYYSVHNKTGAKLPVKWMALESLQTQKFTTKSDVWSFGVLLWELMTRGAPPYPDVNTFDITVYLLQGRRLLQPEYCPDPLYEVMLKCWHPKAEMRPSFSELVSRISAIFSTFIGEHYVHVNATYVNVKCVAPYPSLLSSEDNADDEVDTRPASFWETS

[7] = target: T2, Aurora kinase A (Homo sapiens) (UniProt O14965); test: Inhibition of human Aurora A using Kemptide as substrate assessed as residual activity at 10 uM incubated for 10 mins prior to ATP addition measured after 20 mins by liquid scintillation counting analysis
T2 sequence (whole entry): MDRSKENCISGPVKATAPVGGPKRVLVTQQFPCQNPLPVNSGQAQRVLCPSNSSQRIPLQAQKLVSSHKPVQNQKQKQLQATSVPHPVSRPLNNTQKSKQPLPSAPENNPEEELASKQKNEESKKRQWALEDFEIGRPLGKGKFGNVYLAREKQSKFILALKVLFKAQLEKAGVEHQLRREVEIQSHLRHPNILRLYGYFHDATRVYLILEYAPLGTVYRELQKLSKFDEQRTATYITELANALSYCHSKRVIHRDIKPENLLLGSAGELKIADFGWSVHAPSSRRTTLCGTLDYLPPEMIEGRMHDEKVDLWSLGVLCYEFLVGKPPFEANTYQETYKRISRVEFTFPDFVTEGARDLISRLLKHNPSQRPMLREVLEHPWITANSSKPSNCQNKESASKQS

[8] = target: T3, Mitogen-activated protein kinase kinase kinase 5 (Homo sapiens) (UniProt Q99683); test: Inhibition of human ASK1 using MBP as substrate assessed as residual activity at 10 uM incubated for 10 mins prior to ATP addition measured after 20 mins by liquid scintillation counting analysis
T3 sequence (whole entry): T1 sequence (Q99683 whole entry)

[9] = target: T1, Mitogen-activated protein kinase kinase kinase 5; test: Competitive inhibition of human ASK1 using MBP as substrate incubated for 10 mins prior to ATP addition measured after 20 mins by Lineweaver-Burk plot analysis
Summary of the method: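 ASK1 activity with MBP substrate and γ-³²P-ATP. Enzyme and substrate sit in MOPS pH 7.2 buffer (EGTA, EDTA, DTT, BSA, β-glycerophosphate). Inhibitor from a DMSO stock is pre-mixed with them on ice for 10 min. The reaction starts with ATP/MgCl₂. Substrate concentration curves are run at several inhibitor levels, in triplicate, and analysed by Lineweaver–Burk linearized plots.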

O=C(O)CN1C(=O)/C(=C/c2ccc(-c3ccccc3Cl)o2)SC1=S
IC50 [1]: 1.25 µM

O=C(O)CC(C(=O)O)N1C(=O)/C(=C/c2ccc(-c3ccc(Br)cc3)o2)SC1=S (configuration not stated)
IC50 [1]: 2.8 µM

O=C1/C(=C/c2ccco2)SC(=S)N1c1cccnc1
IC50 [1]: > 33 µM

O=C1NC(=S)S/C1=C\c1ccc(-c2ccccc2[N+](=O)[O-])o1
IC50 [1]: > 33 µM

COC(=O)CCCN1C(=O)/C(=C/c2ccc(-c3ccccc3F)o2)SC1=S
IC50 [1]: > 33 µM

O=C(O)CC(C(=O)O)N1C(=O)/C(=C/c2ccc(-c3c(Cl)cccc3Cl)o2)SC1=S (configuration not stated)
IC50 [1]: 1 µM

O=C(O)CCCN1C(=O)/C(=C/c2ccc(-c3ccc(Br)cc3)o2)SC1=S
Activity [2]: 28% | Activity [3]: 92% | Activity [4]: 28% | Activity [5]: 10% | Activity [6]: 51% | Activity [7]: 100% | Activity [8]: 3% | IC50 [1]: 0.2 µM

CCC(C(=O)O)N1C(=O)/C(=C/c2ccc(-c3cc(Cl)ccc3Cl)o2)SC1=S (configuration not stated)
IC50 [1]: 0.5 µM

O=C(O)CN1C(=O)/C(=C/c2ccc(-c3ccccc3F)o2)SC1=S
IC50 [1]: 3 µM

O=C1/C(=C/c2ccc(-c3ccc(Cl)c(Cl)c3)o2)SC(=S)N1c1ccc(F)cc1
IC50 [1]: > 33 µM

O=C(O)CCCN1C(=O)/C(=C/c2ccc(-c3ccccc3F)o2)SC1=S
IC50 [1]: 3 µM

O=C(O)CN1C(=O)/C(=C/c2ccncc2)SC1=S
IC50 [1]: > 33 µM

O=C(O)c1ccc(N2C(=O)/C(=C/c3cccnc3)SC2=S)cc1
IC50 [1]: > 33 µM

O=C(O)CCCCCN1C(=O)/C(=C/c2ccc(-c3ccccc3Cl)o2)SC1=S
IC50 [1]: 0.5 µM

CC(C(=O)O)N1C(=O)/C(=C/c2ccc(-c3ccc(Cl)c(Cl)c3)o2)SC1=S (configuration not stated)
Activity [2]: 34% | Activity [3]: 46% | Activity [4]: 29% | Activity [5]: 88% | Activity [6]: 65% | Activity [7]: 14% | Activity [8]: 3% | Ki [9]: 0.34 µM | IC50 [1]: 0.65 µM

CCC(C(=O)O)N1C(=O)/C(=C/c2ccc(-c3cccc(Cl)c3)o2)SC1=S (configuration not stated)
IC50 [1]: 0.75 µM

O=C1/C(=C/c2ccc(-c3ccc(Br)cc3)o2)SC(=S)N1c1cccc(O)c1
IC50 [1]: 2 µM

CCC(C(=O)O)N1C(=O)/C(=C/c2ccc(-c3ccc(Br)cc3)o2)SC1=S (configuration not stated)
IC50 [1]: 0.5 µM

O=C(O)CCN1C(=O)/C(=C/c2ccc(-c3ccccc3Cl)o2)SC1=S
IC50 [1]: 0.75 µM

O=C(O)CCCN1C(=O)/C(=C/c2ccc(-c3cc(Cl)ccc3Cl)o2)SC1=S
IC50 [1]: 0.35 µM

CCc1ccc(-c2ccc(/C=C3\SC(=S)N(C(CC(=O)O)C(=O)O)C3=O)o2)cc1 (configuration not stated)
IC50 [1]: 1.8 µM

O=C(O)CCN1C(=O)/C(=C/c2ccc(-c3ccc([N+](=O)[O-])cc3)o2)SC1=S
IC50 [1]: 0.65 µM

CCCC(C(=O)O)N1C(=O)/C(=C/c2ccc(-c3ccc(Cl)c(Cl)c3)o2)SC1=S (configuration not stated)
IC50 [1]: 3.9 µM

O=C(O)CCN1C(=O)/C(=C/c2ccc(-c3cccc(Cl)c3)o2)SC1=S
IC50 [1]: 1 µM

COC(=O)c1ccc(/C=C2\SC(=S)N(c3ccc(O)c(C(=O)O)c3)C2=O)cc1
IC50 [1]: > 33 µM

O=C(O)CCCCCN1C(=O)/C(=C/c2ccc(-c3cccc(C(F)(F)F)c3)o2)SC1=S
IC50 [1]: 0.5 µM

O=C(O)CCCN1C(=O)/C(=C/c2ccc(-c3cccc(Cl)c3)o2)SC1=S
IC50 [1]: 0.35 µM

CCCC(C(=O)O)N1C(=O)/C(=C/c2ccc(-c3ccc(Br)cc3)o2)SC1=S (configuration not stated)
IC50 [1]: 0.5 µM

CCOC(=O)c1ccc(-c2ccc(/C=C3\SC(=S)N(C(CC(=O)O)C(C)=O)C3=O)o2)cc1 (configuration not stated)
IC50 [1]: 0.8 µM

O=C(O)CCN1C(=O)/C(=C/c2ccc(-c3ccccc3F)o2)SC1=S
Activity [2]: 56% | Activity [3]: 87% | Activity [4]: 44% | Activity [5]: 22% | Activity [6]: 32% | Activity [7]: 39% | Activity [8]: 2.5% | IC50 [1]: 0.3 µM

CSCCC(C(=O)O)N1C(=O)/C(=C/c2ccc(-c3ccc(Cl)c(Cl)c3)o2)SC1=S (configuration not stated)
IC50 [1]: 0.75 µM

O=C1NC(=S)S/C1=C\c1cccnc1
IC50 [1]: > 33 µM

O=C1/C(=C/c2ccc(Cl)cc2Cl)SC(=S)N1Nc1ccccc1
IC50 [1]: > 33 µM

O=C(O)CN1C(=O)/C(=C/c2ccco2)SC1=S
IC50 [1]: > 33 µM

COC(=O)CCCN1C(=O)/C(=C/c2ccc(-c3ccc(Br)cc3)o2)SC1=S
IC50 [1]: > 33 µM

CCCC(C(=O)O)N1C(=O)/C(=C/c2ccc(-c3ccc([N+](=O)[O-])cc3)o2)SC1=S (configuration not stated)
IC50 [1]: 1.8 µM

O=C(O)CCCCCN1C(=O)/C(=C/c2ccc(-c3ccc(Br)cc3)o2)SC1=S
Activity [2]: 34% | Activity [3]: 65% | Activity [4]: 46% | Activity [5]: 5% | Activity [6]: 7% | Activity [7]: 21% | Activity [8]: 3% | IC50 [1]: 0.2 µM

O=C(O)CCCN1C(=O)/C(=C/c2ccc(-c3ccccc3Cl)o2)SC1=S
Activity [2]: 15% | Activity [3]: 41% | Activity [4]: 22% | Activity [5]: 16% | Activity [6]: 25% | Activity [7]: 14% | Activity [8]: 3.5% | IC50 [1]: 0.3 µM

O=C(O)CCCN1C(=O)/C(=C/c2ccc(-c3c(Cl)cccc3Cl)o2)SC1=S
IC50 [1]: 0.5 µM

O=C1NC(=S)S/C1=C\c1cccc(Br)c1
IC50 [1]: > 33 µM

O=C(O)C(Cc1ccccc1)N1C(=O)/C(=C/c2ccncc2)SC1=S (configuration not stated)
IC50 [1]: > 33 µM
